Measurements from ChEMBL document CHEMBL1139789, “Synthesis of neuroprotective cyclopentenone prostaglandin analogs: suppression of manganese-induced apoptosis of PC12 cells” (Bioorg Med Chem Lett, 2007).
Activity calls are given as the source filed them. The calls are words filed in the database; no cut-off is given here.

Key:
[1] = test system: PC-12; assay: Inhibition of manganese ion-induced apoptosis in PC12 cells assessesed as suppression of DNA fragmentation at 10 uM; type: functional; conditions: Rattus norvegicus
Summary of the method: (§1)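 PC12 cells (2·10⁷) preincubated with test agent at 10 and 20 μM for 30 min at 37 °C in DMEM plus 5% FBS. MnCl₂ then added to 0.25 mM and incubation continued 20 h at 37 °C. Soluble DNA extracted, run on agarose gels, laddering visualized on UV transilluminator.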

[2] = test system: PC-12; assay: Toxicity in PC12 cells assessed by measuring DNA fragmentation upto 20 uM; type: cell-based, Homo sapiens
Summary of the method: (§2)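 PC12 cells (2·10⁷) exposed to agent at 10 and 20 μM in DMEM with 5% FBS at 37 °C, 30 min preincubation, then 20 h further incubation with no MnCl₂ added. Apoptosis judged by DNA laddering: soluble DNA extracted, agarose gel electrophoresis, UV transilluminator visualization.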

[3] = test system: PC-12; assay: Toxicity in PC12 cells assessed by measuring DNA fragmentation at 10 uM; type: cell-based, Homo sapiens; conditions: pc-12, 10 µM; summary of the method: as §2
[4] = test system: PC-12; assay: Inhibition of manganese ion-induced apoptosis in PC12 cells assessesed as suppression of DNA fragmentation upto 20 uM; type: functional, cell-based; summary of the method: as §1

COC(=O)CCCCCC[C@H]1C=CC(=O)/C1=C/CCCCCc1ccc(C)cc1
inhibition at 10 µM [1]: 50%
Activity [2]: Non-toxic

CCCCC[C@H](O)/C=C/[C@H]1C=CC(=O)/C1=C/CCCCCC(=O)OC
Activity [3]: Toxic
Activity [4]: inactive

CCCCCCC/C=C1/C(=O)C=C[C@@H]1CCCCCCC(=O)OC
inhibition at 10 µM [1]: 50%
Activity [2]: Non-toxic

CCCCC/C=C/C=C1/C(=O)C=CC1C/C=C\CCCC(=O)O (stereo unspecified)
Activity [3]: Toxic
Activity [4]: inactive

COC(=O)CCCCCC[C@@H]1C(=O)C=C[C@H]1CCCCCCc1ccc(C)cc1
Activity [4]: inactive
Activity [2]: Non-toxic

COC(=O)CCCCC/C=C1\CC=CC1=O
Activity [4]: inactive
Activity [2]: Non-toxic

COC(=O)CCCCCC[C@@H]1C=CC(=O)/C1=C/CCCCOc1ccc(Br)cc1
Activity [3]: Toxic
Activity [4]: inactive

COC(=O)CCCCC/C=C1/C(=O)C=C[C@H]1CCCCCCc1ccc(C)cc1
inhibition at 10 µM [1]: 50%
Activity [3]: Toxic

CCCCCCCC[C@@H]1C=CC(=O)/C1=C/CCCCCC(=O)OC
inhibition at 10 µM [1]: 50%

COC(=O)CCCCCC[C@H]1C=CC(=O)/C1=C/CCCCOc1ccc(Br)cc1
inhibition at 10 µM [1]: < 50%
Activity [2]: Non-toxic

COC(=O)CCCCC/C=C1/C(=O)CC[C@H]1CCCCCCc1ccc(C)cc1
Activity [4]: inactive
Activity [2]: Non-toxic
